Results taken from ChEMBL document CHEMBL1833793 (Bioorg Med Chem Lett, 2011).

Columns and labels:
[1] = molecular target: T1, Neuropeptide Y receptor type 5 (Homo sapiens, UniProt Q15761); test: Binding affinity to human NPY5 receptor
T1 sequence (Q15761 whole entry): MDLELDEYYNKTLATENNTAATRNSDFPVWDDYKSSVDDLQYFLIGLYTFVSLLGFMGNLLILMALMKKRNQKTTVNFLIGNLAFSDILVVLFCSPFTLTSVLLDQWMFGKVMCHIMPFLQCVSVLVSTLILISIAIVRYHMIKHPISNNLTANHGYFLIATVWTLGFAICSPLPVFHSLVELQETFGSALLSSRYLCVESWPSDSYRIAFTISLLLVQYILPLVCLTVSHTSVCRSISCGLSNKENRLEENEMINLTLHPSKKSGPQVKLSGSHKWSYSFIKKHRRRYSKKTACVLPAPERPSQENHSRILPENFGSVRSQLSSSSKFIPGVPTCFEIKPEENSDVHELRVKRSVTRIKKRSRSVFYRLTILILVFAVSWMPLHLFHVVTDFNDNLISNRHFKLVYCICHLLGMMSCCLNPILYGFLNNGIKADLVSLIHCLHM

[2] = molecular target: T1, Neuropeptide Y receptor type 5; test: Antagonist activity at human NPY5 receptor assessed as calcium mobilization by FLIPR assay; type: functional
[3] = Plasma concentration in rat at 10 mg/kg, po after 4 hrs; type: ADME, organism-based; parameters: dose 10 mg/kg, route oral
Outline: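 Single oral dose of 10 mg/kg in rats, two animals. Plasma was sampled at 4 h and the two values averaged. LOQ 2 ng/mL.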

[4] = Drug uptake in rat brain at 10 mg/kg, po after 4 hrs; type: ADME, organism-based; parameters: dose 10 mg/kg, route oral; settings: read-out: Drug uptake
Outline: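 Rat single oral dose of 10 mg/kg, two animals; plasma and brain homogenate levels measured at 4 h and averaged; quantification limit 2 ng/mL plasma, 2 ng/g brain.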

Liver microsomes [5] = test: Intrinsic clearance in human liver microsome; type: ADME
Liver microsomes [6] = test: Intrinsic clearance in rat liver microsome; type: ADME
[7] = molecular target: T2, Neuropeptide Y receptor type 1 (Homo sapiens, UniProt P25929); test: Antagonist activity at human NPY1 receptor assessed as calcium mobilization by FLIPR assay; type: functional
T2 sequence (P25929 whole entry): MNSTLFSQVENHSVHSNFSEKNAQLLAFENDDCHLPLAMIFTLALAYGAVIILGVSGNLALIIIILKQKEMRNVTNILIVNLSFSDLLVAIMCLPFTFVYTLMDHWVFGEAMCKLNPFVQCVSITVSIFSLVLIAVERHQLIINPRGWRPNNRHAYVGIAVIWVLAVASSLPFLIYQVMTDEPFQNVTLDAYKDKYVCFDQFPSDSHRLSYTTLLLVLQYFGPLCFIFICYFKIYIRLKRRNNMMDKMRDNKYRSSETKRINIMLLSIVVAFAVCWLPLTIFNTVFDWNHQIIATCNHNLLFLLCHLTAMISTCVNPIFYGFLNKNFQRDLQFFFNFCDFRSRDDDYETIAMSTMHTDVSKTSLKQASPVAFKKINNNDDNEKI

[8] = molecular target: T3, Neuropeptide Y receptor type 2 (Homo sapiens, UniProt P49146); test: Antagonist activity at human NPY2 receptor assessed as calcium mobilization by FLIPR assay; type: functional
T3 sequence (P49146 whole entry): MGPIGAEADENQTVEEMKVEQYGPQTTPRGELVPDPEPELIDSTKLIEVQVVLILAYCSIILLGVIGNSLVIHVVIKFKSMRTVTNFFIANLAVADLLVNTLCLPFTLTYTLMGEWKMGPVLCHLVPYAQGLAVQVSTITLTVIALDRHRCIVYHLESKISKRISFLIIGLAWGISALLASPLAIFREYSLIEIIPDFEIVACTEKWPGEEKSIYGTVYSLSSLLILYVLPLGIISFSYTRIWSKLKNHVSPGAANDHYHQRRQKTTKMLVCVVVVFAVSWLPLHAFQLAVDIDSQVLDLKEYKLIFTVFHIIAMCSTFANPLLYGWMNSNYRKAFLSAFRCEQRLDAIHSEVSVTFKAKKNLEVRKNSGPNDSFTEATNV

[9] = molecular target: Neuropeptide Y receptor type 4 (Homo sapiens, UniProt P50391); test: Antagonist activity at human NPY4 receptor assessed as calcium mobilization by FLIPR assay; type: functional
Neuropeptide Y receptor type 4, sequence (P50391 whole entry): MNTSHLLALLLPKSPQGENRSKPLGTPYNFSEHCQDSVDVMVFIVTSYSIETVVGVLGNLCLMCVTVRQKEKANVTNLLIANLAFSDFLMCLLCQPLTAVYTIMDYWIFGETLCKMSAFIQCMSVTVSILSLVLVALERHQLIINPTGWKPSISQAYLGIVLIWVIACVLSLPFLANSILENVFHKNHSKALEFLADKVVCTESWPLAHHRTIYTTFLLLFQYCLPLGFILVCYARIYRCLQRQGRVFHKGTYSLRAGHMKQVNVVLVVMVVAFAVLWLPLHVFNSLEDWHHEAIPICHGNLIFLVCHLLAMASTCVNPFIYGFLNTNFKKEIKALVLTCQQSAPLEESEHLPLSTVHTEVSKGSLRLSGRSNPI

[10] = molecular target: T2, Neuropeptide Y receptor type 1; test: Binding affinity to NPY1 receptor
[11] = molecular target: T1, Neuropeptide Y receptor type 5; test: Binding affinity to NPY5 receptor
Rattus norvegicus = test: Antistress activity against chronic mild stress Sprague-Dawley rat model assessed as increase sucrose consumption at 5 mg/kg, ip bid measured after 4 weeks; type: functional; settings: route intraperitoneal

Ki [1] [nM] | IC50 [2] [nM] | Structure (SMILES) | further results
7.5 | 9.9 | O=S(=O)(CC(F)(F)F)NCCCCCNc1nc2c(s1)CCCc1ccc(F)cc1-2 | 
 | 0.9 | CS(=O)(=O)NCCCCCNc1nc2c(s1)CCCc1ccc(F)cc1-2 | 
2.4 |  | CC(C)S(=O)(=O)NCCOCCNc1nc2c(s1)CCCc1ccc(F)cc1-2 | 
13.9 | 43.6 | O=S(=O)(NC[C@H]1CC[C@H](Nc2nc3c(s2)CCSc2ccccc2-3)CC1)c1cccc2ccccc12 | 
46 | 98.7 | CC(C)S(=O)(=O)NCCCCCNc1nc2c(s1)CCCc1ccc(F)cc1-2 | 
0.8 | 0.6 | CCS(=O)(=O)NCCCCCNc1nc2c(s1)CCSc1ccccc1-2 | concentration at 4 h [3]: 14 ng/mL
1.7 |  | CS(=O)(=O)NCCCCCNc1nc2c(s1)CCSc1ccc(F)cc1-2 | concentration at 4 h [4]: 140 ng/g; CL (Liver microsomes [5]): 6.8 L/min; concentration at 4 h [3]: 61 ng/mL; CL (Liver microsomes [6]): 89 mL/min
3.4 | 1.9 | O=S(=O)(CC(F)(F)F)NCCCCNc1nc2c(s1)CCCc1ccc(F)cc1-2 | 
6.7 |  | COc1ccc2c(c1)OCCc1sc(NC[C@H]3CC[C@H](NS(C)(=O)=O)CC3)nc1-2 | 
1.1 |  | CS(=O)(=O)NC[C@H]1CC[C@H](Nc2nc3c(s2)CCCc2ccc(F)cc2-3)CC1 | 
4.9 | 34.6 | COc1ccc(C)cc1S(=O)(=O)NC[C@H]1CC[C@H](Nc2nc3c(s2)CCSc2ccccc2-3)CC1 | IC50 [7]: > 1000 nM; IC50 [8]: > 1000 nM; IC50 [9]: > 1000 nM
 |  | COc1ccccc1CNCCCCCCNCCSSCCNCCCCCCNCc1ccccc1OC [BENEXTRAMINE] | Ki [10]: 1800 nM; Ki [11]: 5000 nM
1.1 |  | COc1cccc2c1OCCc1sc(N[C@H]3CC[C@H](CNS(C)(=O)=O)CC3)nc1-2 | 
 |  | CN(C)CCC[C@@]1(c2ccc(F)cc2)OCc2cc(C#N)ccc21 [ESCITALOPRAM] | Activity (Rattus norvegicus): >10%
2.8 | 30.8 | CCS(=O)(=O)NC[C@H]1CC[C@H](Nc2nc3c(s2)CCSc2ccccc2-3)CC1 | IC50 [7]: > 1000 nM; IC50 [8]: > 1000 nM; IC50 [9]: > 1000 nM
1.9 | 3.8 | O=S(=O)(NC[C@H]1CC[C@H](Nc2nc3c(s2)CCSc2ccccc2-3)CC1)c1cccs1 | concentration at 4 h [4]: 10 ng/g; IC50 [7]: > 1000 nM; CL (Liver microsomes [5]): 6.9 L/min; IC50 [8]: > 1000 nM; concentration at 4 h [3]: 8 ng/mL; IC50 [9]: > 1000 nM; CL (Liver microsomes [6]): 120 mL/min
27 | 8.8 | CS(=O)(=O)N[C@H]1CC[C@H](Nc2nc3c(s2)CCCc2ccc(F)cc2-3)CC1 | 
8.8 | 5 | CS(=O)(=O)NCCCCCNc1nc2c(s1)CCSc1ccccc1-2 | 
16.1 | 3.9 | CS(=O)(=O)NC[C@H]1CC[C@H](Nc2nc3c(s2)CCOc2ccccc2-3)CC1 | 
0.9 | 1.3 | CCS(=O)(=O)NCCCCCNc1nc2c(s1)CCCc1ccc(F)cc1-2 | 
21.5 | 10.4 | Cn1cnc(S(=O)(=O)NC[C@H]2CC[C@H](Nc3nc4c(s3)CCSc3ccccc3-4)CC2)c1 | 
